# Test results taken from article PMC5656813 (Arthritis & Rheumatology (Hoboken, N.j.), 2017).
# Tested on: RA patients
# Assay: Study 2, treatment‐emergent adverse events
# Type: in vivo, human
# Method in brief: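 Both double-blind, placebo-controlled trials in RA patients on stable MTX. Oral capsules daily for 4 weeks, with 7–10-day follow-up: 200 mg once daily or 100 mg twice daily (study 1); 30, 75, 150 or 300 mg once daily (study 2). At every visit: AEs, vital signs, hematology, serum biochemistry, coagulation and urinalysis. EKG at baseline and follow-up, plus week 4 in study 1. Safety population, descriptive treatment-emergent AE summaries.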
smiles,measurement,setting,value
O=C(Nc1nc2cccc(-c3ccc(CN4CCS(=O)(=O)CC4)cc3)n2n1)C1CC1 [Filgotinib],treatment-related TEAE: Abdominal discomfort,30 mg once daily,0 number (%) of patients
same,"treatment-related TEAE: Abdominal pain, upper",30 mg once daily,0 number (%) of patients
same,treatment-related TEAE: Aspartate aminotransferase increased,30 mg once daily,1 (5.9) number (%) of patients
same,treatment-related TEAE: Blood amylase increased,30 mg once daily,0 number (%) of patients
same,treatment-related TEAE: Blood and lymphatic system disorders,30 mg once daily,0 number (%) of patients
same,treatment-related TEAE: Blood triglycerides increased,30 mg once daily,1 (5.9) number (%) of patients
same,"treatment-related TEAE: Cystitis, noninfectious",30 mg once daily,0 number (%) of patients
same,treatment-related TEAE: Duodenogastric reflux,30 mg once daily,0 number (%) of patients
same,treatment-related TEAE: Ear and labyrinth disorders,30 mg once daily,0 number (%) of patients
same,treatment-related TEAE: Gastrointestinal disorders,30 mg once daily,1 (5.9) number (%) of patients
same,treatment-related TEAE: Gastrointestinal pain,30 mg once daily,0 number (%) of patients
same,treatment-related TEAE: General disorders and administration site reactions,30 mg once daily,0 number (%) of patients
same,treatment-related TEAE: Gingival bleeding,30 mg once daily,0 number (%) of patients
same,treatment-related TEAE: Infections and infestations,30 mg once daily,0 number (%) of patients
same,treatment-related TEAE: Laboratory findings,30 mg once daily,2 (11.8) number (%) of patients
same,treatment-related TEAE: Lipase increased,30 mg once daily,0 number (%) of patients
same,treatment-related TEAE: Musculoskeletal and connective tissue disorders,30 mg once daily,0 number (%) of patients
same,treatment-related TEAE: Nervous system disorders,30 mg once daily,0 number (%) of patients
same,treatment-related TEAE: Renal and urinary disorders,30 mg once daily,0 number (%) of patients
same,treatment-related TEAE: Abdominal discomfort,75 mg once daily,0 number (%) of patients
same,"treatment-related TEAE: Abdominal pain, upper",75 mg once daily,0 number (%) of patients
same,treatment-related TEAE: Aspartate aminotransferase increased,75 mg once daily,0 number (%) of patients
same,treatment-related TEAE: Blood amylase increased,75 mg once daily,0 number (%) of patients
same,treatment-related TEAE: Blood and lymphatic system disorders,75 mg once daily,1 (4.5) number (%) of patients
same,treatment-related TEAE: Blood triglycerides increased,75 mg once daily,0 number (%) of patients
same,"treatment-related TEAE: Cystitis, noninfectious",75 mg once daily,0 number (%) of patients
same,treatment-related TEAE: Duodenogastric reflux,75 mg once daily,1 (4.5) number (%) of patients
same,treatment-related TEAE: Ear and labyrinth disorders,75 mg once daily,0 number (%) of patients
same,treatment-related TEAE: Gastrointestinal disorders,75 mg once daily,2 (9.1) number (%) of patients
same,treatment-related TEAE: Gastrointestinal pain,75 mg once daily,0 number (%) of patients
same,treatment-related TEAE: General disorders and administration site reactions,75 mg once daily,0 number (%) of patients
same,treatment-related TEAE: Gingival bleeding,75 mg once daily,1 (4.5) number (%) of patients
same,treatment-related TEAE: Infections and infestations,75 mg once daily,0 number (%) of patients
same,treatment-related TEAE: Laboratory findings,75 mg once daily,0 number (%) of patients
same,treatment-related TEAE: Lipase increased,75 mg once daily,0 number (%) of patients
same,treatment-related TEAE: Musculoskeletal and connective tissue disorders,75 mg once daily,0 number (%) of patients
same,treatment-related TEAE: Nervous system disorders,75 mg once daily,0 number (%) of patients
same,treatment-related TEAE: Renal and urinary disorders,75 mg once daily,0 number (%) of patients
same,treatment-related TEAE: Abdominal discomfort,150 mg once daily,0 number (%) of patients
same,"treatment-related TEAE: Abdominal pain, upper",150 mg once daily,0 number (%) of patients
same,treatment-related TEAE: Aspartate aminotransferase increased,150 mg once daily,0 number (%) of patients
same,treatment-related TEAE: Blood amylase increased,150 mg once daily,0 number (%) of patients
same,treatment-related TEAE: Blood and lymphatic system disorders,150 mg once daily,0 number (%) of patients
same,treatment-related TEAE: Blood triglycerides increased,150 mg once daily,0 number (%) of patients
same,"treatment-related TEAE: Cystitis, noninfectious",150 mg once daily,0 number (%) of patients
same,treatment-related TEAE: Duodenogastric reflux,150 mg once daily,0 number (%) of patients
same,treatment-related TEAE: Ear and labyrinth disorders,150 mg once daily,0 number (%) of patients
same,treatment-related TEAE: Gastrointestinal disorders,150 mg once daily,1 (6.7) number (%) of patients
same,treatment-related TEAE: Gastrointestinal pain,150 mg once daily,0 number (%) of patients
same,treatment-related TEAE: General disorders and administration site reactions,150 mg once daily,0 number (%) of patients
same,treatment-related TEAE: Gingival bleeding,150 mg once daily,0 number (%) of patients
same,treatment-related TEAE: Infections and infestations,150 mg once daily,0 number (%) of patients
same,treatment-related TEAE: Laboratory findings,150 mg once daily,0 number (%) of patients
same,treatment-related TEAE: Lipase increased,150 mg once daily,0 number (%) of patients
same,treatment-related TEAE: Musculoskeletal and connective tissue disorders,150 mg once daily,0 number (%) of patients
same,treatment-related TEAE: Nervous system disorders,150 mg once daily,0 number (%) of patients
same,treatment-related TEAE: Renal and urinary disorders,150 mg once daily,0 number (%) of patients
same,treatment-related TEAE: Abdominal discomfort,300 mg once daily,0 number (%) of patients
same,"treatment-related TEAE: Abdominal pain, upper",300 mg once daily,0 number (%) of patients
same,treatment-related TEAE: Aspartate aminotransferase increased,300 mg once daily,0 number (%) of patients
same,treatment-related TEAE: Blood amylase increased,300 mg once daily,0 number (%) of patients
same,treatment-related TEAE: Blood and lymphatic system disorders,300 mg once daily,0 number (%) of patients
same,treatment-related TEAE: Blood triglycerides increased,300 mg once daily,0 number (%) of patients
same,"treatment-related TEAE: Cystitis, noninfectious",300 mg once daily,1 (5.0) number (%) of patients
same,treatment-related TEAE: Duodenogastric reflux,300 mg once daily,0 number (%) of patients
same,treatment-related TEAE: Ear and labyrinth disorders,300 mg once daily,0 number (%) of patients
same,treatment-related TEAE: Gastrointestinal disorders,300 mg once daily,2 (10.0) number (%) of patients
same,treatment-related TEAE: Gastrointestinal pain,300 mg once daily,1 (5.0) number (%) of patients
same,treatment-related TEAE: General disorders and administration site reactions,300 mg once daily,0 number (%) of patients
same,treatment-related TEAE: Gingival bleeding,300 mg once daily,0 number (%) of patients
same,treatment-related TEAE: Laboratory findings,300 mg once daily,0 number (%) of patients
same,treatment-related TEAE: Lipase increased,300 mg once daily,0 number (%) of patients
